Compound activity (PubChem BioAssay)
Cav3 T inh = Cav3.2 calcium influx blockers – cell-based, Fluo-4 calcium fluorescence, FDSS, MLSMR library, primary screen | Voltage-dependent T-type calcium channel subunit alpha-1H (Homo sapiens), O95180 | Cav3.2-expressing cells; stronger effect = lower value | B-score at 10 µM | hit rate 4% among 100,000;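 active = single-dose well whose peak fluorescence ratio is a statistical outlier from its plate by either plate-standardised score or position-corrected B-score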
E coli WT exp = growth inhibitors of wild-type E. coli, primary screen, strain BW25113, expanded library, OD600. hit rate 0.15% among 98,000. OD600 absorbance. growth inhibition, % at 100 µM;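 active = growth inhibition above about 50% at one test dose, limit read from the data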;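 also: growth measured after 20 h incubation at 37 °C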
tolC growth inh = growth inhibitors of E. coli tolC mutant, primary screen, strain BW25113 ΔtolC::kan, 384-well. AID 573, 2007. hit rate 2.2% among 65,000. OD615. growth inhibition, % at 10 µM (by protocol);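 active = growth inhibition at or above a cutoff equal to the mean over every tested compound plus 3 SD, cut at about 60% in these data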;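 also: growth measured after 20 h incubation at 37 °C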
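Assay system: tolC-deleted E. coli BW25113. Medium: kanamycin-containing LB broth (50 µg/mL). Dosing: 10 µM final, single dose. Timing: bacterial growth with compound for 20 h at 37 °C. Detection: A615 absorbance measurement. Read-out basis: growth inhibition in percent.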
PostGolgi yeast = phenotypic screen on post-Golgi transport, primary screen; post-Golgi transport phenotypic cell assay; AID 739, 2007; hit rate 0.9% among 98,000; inhibition, % at 10 µM;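 also: yeast cells grown in 1536-well plates; yeast grown about 18 h at 30C before absorbance read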
PostGolgi ctrl = growth inhibition of yeast control strain, primary screen, counter-screen for post-Golgi transport modulator project; inhibition, % at 10 µM; hit rate 5% among 98,000; efflux-deficient yeast background strain, growth absorbance A615, 16 h; AID 738, 2007
Each line names hits and unclear results; the compound was inactive in the other large screens. Compounds with a hit are over-represented: about 8.4% of the library has one in this group of screens. Rule as the data show it, unless noted: active = inhibition above about 30%; inactive = the rest.

CC(C)n1c(SCC(N)=O)nc2c1c(=O)n(C)c(=O)n2C	none
CC(=O)c1c(C)[nH]c(C(=O)NCc2ccccc2)c1C	none (no result: tolC growth inh)
COc1ccc(N(C)S(=O)(=O)c2cccc(C(=O)Nc3ccc(-n4cnnn4)cc3)c2)cc1	none
C#CCSc1nnc(-c2cc3c(C(F)(F)F)nn(C)c3s2)n1C	none (no result: tolC growth inh)
Fc1cccc(Cl)c1CSc1nnc(COc2cccc3cccnc23)o1	PostGolgi ctrl 62
FC(F)(F)c1cccc(-c2nnc(-c3ccccc3)c(N3CCOCC3)n2)c1	PostGolgi ctrl 35 (no result: tolC growth inh)
CCCCOc1ccccc1NC(=O)c1ccco1	Cav3 T inh -4.5
CCOC(=O)C[C@H]1c2cc(F)ccc2S(=O)(=O)N1C1CCCC1	none (no result: E coli WT exp, tolC growth inh, PostGolgi yeast, PostGolgi ctrl)
CCN1CCN(C(c2cccs2)C(C)NS(=O)(=O)c2ccc(Br)cc2)CC1 (stereo not drawn)	none (no result: Cav3 T inh)
CCN(CCCNC(=O)CCCn1c(=O)[nH]c2ccccc2c1=O)c1cccc(C)c1	Cav3 T inh -5.5
CCCCn1c(NC(C)=O)c(C#N)c2nc3ccccc3nc21	none
O=C(c1coc(=O)c2ccccc12)N1CCN(Cc2ccccc2)CC1	none
CCc1ccc2c(c1)cc(CN(C(=S)Nc1ccc(Cl)cc1)C1CC1)c1nnnn12	none (no result: tolC growth inh)
N#CCSc1n[nH]c2nc3c(c(=O)n12)C1(CCCC1)Cc1ccccc1-3	tolC growth inh 98
Cc1ccc(C)c(NC(=O)CSc2nnc(-c3ccccc3C)o2)c1	Cav3 T inh -5.5
Cc1cc(NC(c2ccc(Cl)cc2)c2ccc3cccnc3c2O)no1 (stereo not drawn)	Cav3 T inh -4.1 (no result: tolC growth inh)
CC(C)(CNc1ccc([N+](=O)[O-])cc1Cl)CNS(C)(=O)=O	none (no result: tolC growth inh)
Oc1cnn(-c2ccccc2)c1	PostGolgi ctrl 32.1
O=C(c1cc2sccc2n1Cc1ccc(F)cc1)N1CCN(c2nc3ccccc3s2)CC1	none (no result: E coli WT exp, tolC growth inh, PostGolgi yeast, PostGolgi ctrl)
COc1ccc(/C=N/NC(=O)c2cccc([N+](=O)[O-])c2)cc1OS(=O)(=O)c1ccccc1	none (no result: tolC growth inh)
CCc1ccc2[nH]c(=O)c(CN(Cc3ccccc3)C(=O)Nc3ccccc3OC)cc2c1	Cav3 T inh -4.34, PostGolgi ctrl 70.7 (no result: tolC growth inh)
CCc1nnc(NC(=O)c2cccc(C(=O)Nc3nnc(CC)s3)n2)s1	tolC growth inh 94 (no result: Cav3 T inh, E coli WT exp, PostGolgi yeast, PostGolgi ctrl)
COC(C[C@H]1O[C@H]1[C@@H](O)[C@@H](C)OCc1ccccc1)OC	none (no result: E coli WT exp, tolC growth inh, PostGolgi yeast, PostGolgi ctrl)
O=C(COc1ccccc1)Nc1nnc(-c2ccc(Cl)s2)o1	Cav3 T inh -4.8, E coli WT exp 55, tolC growth inh 96
CCOc1ncccc1C(=O)NCC1COc2ccccc2O1 (stereo not drawn)	none
Cc1c(C(=O)Oc2cccc3ccccc23)cnn1-c1ccccc1	none (no result: tolC growth inh)
CCCn1c(-c2ccc(OC)cc2)nc2ccccc21	none
O=[N+]([O-])c1cccc(-c2ccc(/C=N/NC(=S)Nc3ccccc3)o2)c1	PostGolgi ctrl 48 (no result: tolC growth inh)
Cn1c(CNC(=O)Nc2ccccc2)nnc1SCc1ccccc1	none
O=C(NC(=O)c1ccc(Cl)cc1)Nc1cc(N2CCCCC2)ncn1	none (no result: E coli WT exp, PostGolgi yeast, PostGolgi ctrl)
O=C(NC1(C(F)(F)F)C(=O)Nc2c1c(=O)[nH]c(=O)n2-c1ccccc1)c1cccnc1 (stereo not drawn)	none
COC(=O)c1sccc1NC(=O)c1csc(C)c1	tolC growth inh 98.0
COc1ccccc1N1CCN(C(=O)c2oc3cc(C)c(C)cc3c2C)CC1	tolC growth inh 72, PostGolgi ctrl 42
C=CCN(CC=C)CC(O)Cn1c2ccccc2c2ccccc21 (stereo not drawn)	Cav3 T inh -3.4
O=[N+]([O-])c1ccc(O)c(-c2nc(-c3ccccc3)c(-c3cccs3)[nH]2)c1	PostGolgi ctrl 45 (no result: tolC growth inh)
Cc1nc2ccc(NC(=O)c3ccc(F)c(S(=O)(=O)N4CCOCC4)c3)cc2s1	none (no result: Cav3 T inh, tolC growth inh)
CCC(=O)n1nc(NCc2ccccc2OC)nc1NCc1ccccc1OC	Cav3 T inh -7.9
Cn1c(=O)oc2cc(S(=O)(=O)N3CCCC(C(=O)N4CCc5ccccc5C4)C3)ccc21 (stereo not drawn)	PostGolgi ctrl 51
Cn1c(=O)oc2cc(S(=O)(=O)Nc3ccc4c(c3)OCCO4)ccc21	none
COC(=O)c1sccc1NC(=O)c1ccc(OC)cc1	PostGolgi ctrl 31.1
COc1cccc(-c2nc(NC(C)(C)C)c3ccccc3n2)c1O	none
Cc1cc(C)c(-c2noc(C(=O)OC(C)(C)C)c2C(=O)OC(C)(C)C)c(C)c1	none (no result: tolC growth inh)
COc1ccccc1NC(=O)C1=C(C)Nc2nc(-c3ccccc3)nn2C1c1ccccn1 (stereo not drawn)	Cav3 T inh -7.56 (no result: tolC growth inh)
CCc1ccccc1NC(=O)c1cc2sccc2n1C	Cav3 T inh -2.43
Cc1ccc(OCC(=O)NC2CCS(=O)(=O)C2)cc1 (stereo not drawn)	Cav3 T inh -4.7 (no result: tolC growth inh)
Cc1ccc(-c2nc3sc4c(c3c(=O)n2N)CCCC4)cc1	none (no result: tolC growth inh)
Cc1cccc(NC(=O)CCc2c(C)nc3ncnn3c2C)n1	none (no result: tolC growth inh)
O=C1CCCC2=C1C(c1ccc(Cl)cc1)C1C(=O)c3ccccc3C1=N2 (stereo not drawn)	PostGolgi ctrl 42.9 (no result: tolC growth inh)
CCSc1nnc(NC(=O)CSc2nc3c(c(=O)n2-c2ccccc2OC)SCC3)s1	none (no result: E coli WT exp, PostGolgi yeast, PostGolgi ctrl)
CC(C)N=c1cc2n(-c3ccc(Cl)cc3)c3ccccc3nc-2cc1Nc1ccc(Cl)cc1	Cav3 T inh -3.9 (no result: E coli WT exp, PostGolgi yeast, PostGolgi ctrl)
Cc1ccc(NC(=O)N(Cc2ccco2)C(C)c2ccco2)cc1C (stereo not drawn)	Cav3 T inh -4.6
COc1cccc(Nc2nc3ccccc3n3cnnc23)c1	PostGolgi ctrl 33 (no result: tolC growth inh)
Cc1[nH]nc(-c2ccc(OCc3cnn(-c4ccccc4)c3)c(C)c2O)c1Oc1ccccc1	none (no result: tolC growth inh)
O=C(Nc1cccc2nsnc12)C1CC(=O)N(c2ccccc2)C1 (stereo not drawn)	none
COC(=O)c1cc(-c2ccccc2)sc1NC(=O)CN1C(=O)c2ccccc2C1=O	none (no result: tolC growth inh)
Cc1ccc(-n2nnnc2SC(C)C(=O)Nc2ccc(Cl)cn2)cc1 (stereo not drawn)	Cav3 T inh -4.11
O=C1NNC(=O)C2C3C=CC(C4CC34)C12 (stereo not drawn)	none (no result: tolC growth inh)
COC(=O)c1ccc(O)c(Sc2cc(C(=O)OC)ccc2O)c1	tolC growth inh 87.2 (no result: Cav3 T inh)
COc1ccc(C2CC(=O)N3C(=C2C#N)SCC3(O)c2ccccc2)cc1 (stereo not drawn)	Cav3 T inh -6
CCCn1c2ccccc2c2nnc(SCC(=O)OC)nc21	none
COc1ccc(/C=C/C(=O)Nc2sc3c(c2C(=O)NCc2cccnc2)CCCC3)cc1	PostGolgi ctrl 52 (no result: tolC growth inh)
O=C(CNC(=O)c1ccccc1)NC1(C(=O)NC2CCCC2)CCCCC1	none
O=C(c1ccccc1C(=O)N1CCN(c2ccc(F)cc2)CC1)N1CCN(c2ccc(F)cc2)CC1	Cav3 T inh -4.1
Cc1ccc(SCCNC(=O)c2ccc(C)c([N+](=O)[O-])c2)cc1	Cav3 T inh -5.6 (no result: tolC growth inh)
CCC(C)[C@H](NC(=O)NCc1cccc(OC)c1)C(=O)O (stereo partly drawn)	none
Cc1ccc(OCCNC(=O)Cn2cnc3c(=O)n(C)c(=O)n(C)c32)cc1C	none (no result: E coli WT exp, tolC growth inh, PostGolgi yeast, PostGolgi ctrl)
C=Cn1ccnc1P(=S)(c1ccc2c(c1)c1ccccc1n2CC)c1nccn1C=C	Cav3 T inh -5.2
CCOC(=O)C1CCN(c2ncnc3c2[nH]c2cccc(OC)c23)CC1	none
